Legend:
[1] = target: Bifunctional dihydrofolate reductase-thymidylate synthase (Leishmania major, UniProt P07382); assay: Inhibition of dihydrofolate reductase (DHFR) from Leishmania major; conditions: read-out: Log 1/Ki (converted)
[2] = test system: Leishmania major; assay: Growth inhibition against Leishmania major promastigotes in culture; type: functional, organism-based; conditions: read-out: Log 1/EC50 (converted)
Summary of the method: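 Seeded at 5 × 10⁶ cells/mL with four to six inhibitor concentrations spanning the I50. Coulter-counted daily for 5 days or until out of log phase. EC50 = concentration halving growth rate versus drug-free medium, from log dose vs percent growth plot.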

Chain of Bifunctional dihydrofolate reductase-thymidylate synthase (P07382 whole entry): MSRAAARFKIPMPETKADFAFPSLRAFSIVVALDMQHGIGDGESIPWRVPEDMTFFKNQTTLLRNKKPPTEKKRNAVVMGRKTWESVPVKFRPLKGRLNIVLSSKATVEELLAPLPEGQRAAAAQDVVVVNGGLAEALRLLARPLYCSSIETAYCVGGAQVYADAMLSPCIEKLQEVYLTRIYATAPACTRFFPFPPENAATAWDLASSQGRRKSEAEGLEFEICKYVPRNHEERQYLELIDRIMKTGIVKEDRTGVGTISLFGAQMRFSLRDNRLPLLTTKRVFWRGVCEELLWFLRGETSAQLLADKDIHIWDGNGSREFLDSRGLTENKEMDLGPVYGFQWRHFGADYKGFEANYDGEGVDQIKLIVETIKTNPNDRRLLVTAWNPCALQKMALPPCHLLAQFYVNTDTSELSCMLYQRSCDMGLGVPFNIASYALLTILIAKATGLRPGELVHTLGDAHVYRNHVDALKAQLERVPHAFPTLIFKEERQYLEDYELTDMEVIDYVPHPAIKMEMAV

Structure (SMILES)	Ki [1]	EC50 [2]
Cc1cccc(OCc2cccc(N3C(N)=NC(N)=NC3(C)C)c2)c1	427 nM	219000 nM
CC1(C)N=C(N)N=C(N)N1c1cccc(C[Se]c2ccccc2)c1	275 nM	–
CC1(C)N=C(N)N=C(N)N1c1cccc(COc2cc(Cl)c(Cl)cc2Cl)c1	69.2 nM	25100 nM
CCc1cccc(OCc2cccc(N3C(N)=NC(N)=NC3(C)C)c2)c1	126 nM	–
CC1(C)N=C(N)N=C(N)N1c1cccc(CNc2ccc(S(N)(=O)=O)cc2)c1	759 nM	–
CC1(C)N=C(N)N=C(N)N1c1cccc(COc2cccc(C#N)c2)c1	178 nM	–
CC1(C)N=C(N)N=C(N)N1c1cccc(SCc2ccc(Cl)cc2)c1	110 nM	60300 nM
CC1(C)N=C(N)N=C(N)N1c1cccc(CNc2cc(C(N)=O)cc(C(N)=O)c2)c1	513 nM	501000 nM
CC1(C)N=C(N)N=C(N)N1c1cccc(CSc2ccccc2)c1	407 nM	–
CCCCCCCCCCCCCCOc1cccc(N2C(N)=NC(N)=NC2(C)C)c1	5890 nM	–
CC1(C)N=C(N)N=C(N)N1c1cccc(C(O)c2ccccc2)c1 (stereo not drawn)	42700 nM	–
CCCCCCCCCCCOc1cccc(N2C(N)=NC(N)=NC2(C)C)c1	977 nM	–
CCCCCCCCCCCCc1cccc(N2C(N)=NC(N)=NC2(C)C)c1	72.4 nM	7940 nM
CC1(C)N=C(N)N=C(N)N1c1cccc([N+](=O)[O-])c1	10000 nM	–
CC1(C)N=C(N)N=C(N)N1c1cccc(COc2cccc(CO)c2)c1	646 nM	–
CC1(C)N=C(N)N=C(N)N1c1cccc(COc2cccc3ccccc23)c1	39.8 nM	51300 nM
CC(=O)c1cccc(N2C(N)=NC(N)=NC2(C)C)c1	39800 nM	–
CC1(C)N=C(N)N=C(N)N1c1cccc(C(F)(F)F)c1	2190 nM	–
CC1(C)N=C(N)N=C(N)N1c1cccc(OCCCCOc2cccc(C(F)(F)F)c2)c1	75.9 nM	–
CC1(C)N=C(N)N=C(N)N1c1cccc(SCc2ccccc2)c1	224 nM	–
CN(Cc1cnc2nc(N)nc(N)c2n1)c1ccc(C(=O)N[C@@H](CCC(=O)O)C(=O)O)cc1 [METHOTREXATE]	–	1000 nM
CC(C)c1cccc(OCc2cccc(N3C(N)=NC(N)=NC3(C)C)c2)c1	174 nM	57500 nM
COc1cccc(N2C(N)=NC(N)=NC2(C)C)c1	22900 nM	–
CC1(C)N=C(N)N=C(N)N1c1cccc(CNc2ccc(Cl)cc2)c1	661 nM	263000 nM

Now from value to compound, other results behind:

Ki [1]	Structure (SMILES)	EC50 [2]
6030 nM	CC1(C)N=C(N)N=C(N)N1c1cccc(C#N)c1	–
302 nM	CCCCCCCCCOc1cccc(N2C(N)=NC(N)=NC2(C)C)c1	–
20.9 nM	CCCCCCCCCc1cccc(N2C(N)=NC(N)=NC2(C)C)c1	8510 nM
5750 nM	CC(C)(C)c1cccc(N2C(N)=NC(N)=NC2(C)C)c1	–
3980 nM	CCCCCCOc1cccc(N2C(N)=NC(N)=NC2(C)C)c1	–
75.9 nM	CC(=O)Nc1cccc(OCc2cccc(N3C(N)=NC(N)=NC3(C)C)c2)c1	–
12600 nM	CC1(C)N=C(N)N=C(N)N1c1ccccc1	–
3090 nM	CC1(C)N=C(N)N=C(N)N1c1cccc(OCC23CC4CC(CC(C4)C2)C3)c1	–
17 nM	CC1(C)N=C(N)N=C(N)N1c1cccc(COc2cccc(-c3ccccc3)c2)c1	22900 nM
53700 nM	CC1(C)N=C(N)N=C(N)N1c1cccc(O)c1	–
1910 nM	CC1(C)N=C(N)N=C(N)N1c1cccc(OCc2ccccc2)c1	–
151 nM	COc1cccc(OCc2cccc(N3C(N)=NC(N)=NC3(C)C)c2)c1	309000 nM
38000 nM	CCOc1cccc(N2C(N)=NC(N)=NC2(C)C)c1	–
363000 nM	CC1(C)N=C(N)N=C(N)N1c1cccc(S(N)(=O)=O)c1	–
91.2 nM	CC1(C)N=C(N)N=C(N)N1c1cccc(COc2cccc(NC(N)=O)c2)c1	–
339 nM	CCCCCc1ccc(OCc2cccc(N3C(N)=NC(N)=NC3(C)C)c2)cc1	–
251 nM	CC1(C)N=C(N)N=C(N)N1c1cccc(OCCOc2cccc(C(F)(F)F)c2)c1	126000 nM
1200 nM	CC1(C)N=C(N)N=C(N)N1c1cccc(Cl)c1	–
112000 nM	CCOC(=O)c1cccc(N2C(N)=NC(N)=NC2(C)C)c1	–
117000 nM	CC1(C)N=C(N)N=C(N)N1c1cccc(C(N)=O)c1	–
224 nM	CC1(C)N=C(N)N=C(N)N1c1cccc(COc2cccc(Cl)c2)c1	–
1950 nM	CCc1cccc(N2C(N)=NC(N)=NC2(C)C)c1	–

— ChEMBL document CHEMBL1123784, “Quantitative structure-activity relationship of triazine-antifolate inhibition of Leishmania dihydrofolate reductase and cell growth” (J Med Chem, 1987)
